The residual activity is what remains of the control signal, in per cent.

Test [1] concerns Candida albicans. Nature of the test: Synergistic antifungal activity against Candida albicans ATCC 90028 at 40 ug/ml after 48 hrs in presence of 20 ug/ml fluconazol by checkerboard assay relative to control. The class given is functional. The method in brief: (§1)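 Checkerboard in C. albicans ATCC 90028, inoculum prepared per CLSI M27-A3 in RPMI. Fluconazole serially diluted 80-1.25 µg/mL across the plate against the partner compound at 80-1.25 µg/mL final. Incubated 48 h at 35°C. Metabolic activity read by XTT reduction at 475 nm (660 nm reference), given as % of the untreated growth control.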

Test [2] deals with Candida albicans. Nature of the test: Antifungal activity against Candida albicans ATCC 90028 assessed as metabolic activity at 20 ug/ml after 48 hrs in presence of 1.25 ug/ml fluconazol by XTT assay relative to control.
In test [3] the test system is Candida albicans. Nature of the test: Synergistic antifungal activity against Candida albicans ATCC 90028 at 20 ug/ml after 48 hrs in presence of 80 ug/ml fluconazol by checkerboard assay relative to control. The format is functional. The method in brief:
as §1

Test [4] has as its system Candida albicans. The test is described as follows: Antifungal activity against Candida albicans ATCC 90028 at 0.5 ug/ml after 18 hrs relative to control. The format is functional. The gist of the method: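 Planktonic broth microdilution per M27-A3 in MOPS-buffered RPMI 1640 (pH 7.0), final inoculum 1.8×10^3 cells/mL, compounds 0.0313–16 µg/mL from 1600 µg/mL stocks in ethanol or DMSO. Incubated at 35°C without agitation; OD405 read at 18 and 48 h. % inhibition was derived from test, sterility (no inoculum) and solvent growth-control wells. Amphotericin B at 0.5 µg/mL served as the 100% control.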

The subject of test [5] is Candida albicans. The test is described as follows: Synergistic antifungal activity against Candida albicans ATCC 90028 at 20 ug/ml after 48 hrs in presence of 2.5 ug/ml fluconazol by checkerboard assay relative to control. The format is functional. The method in brief:
(§2)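 Checkerboard microdilution (M27-A3) on C. albicans ATCC 90028 in RPMI 1640: fluconazole (80-1.25 µg/mL) crossed with tetrazole (80-1.25 µg/mL final), incubated at 35°C for 48 h. Growth by OD405 at 18 and 48 h, endpoint taken as 100% inhibition. FIC index = sum of the two agents' FICs; <1 synergism, >1 antagonism.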

Test [6] concerns Candida albicans. Nature of the test: Synergistic antifungal activity against Candida albicans ATCC 90028 at 1.25 ug/ml after 48 hrs in presence of 80 ug/ml fluconazol by checkerboard assay relative to control. The class given is functional. The gist of the method:
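Checkerboard per M27-A3 against ATCC 90028: fluconazole at 80–1.25 µg/mL horizontally and partner compound at 80–1.25 µg/mL vertically, 100 µL yeast inoculum per well, 35°C for 48 h. After 48 h, metabolic activity was measured by XTT reduction at 475 nm (660 nm reference) relative to untreated growth control. FIC index is the sum of the FICs; <1 was defined as synergism and >1 as antagonism.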

In test [7] the test system is Candida albicans. Nature of the test: Antifungal activity against Candida albicans ATCC 90028 assessed as metabolic activity at 20 ug/ml after 48 hrs in presence of 20 ug/ml fluconazol by XTT assay relative to control. The note with it: ATCC 90028, 48 h.
For test [8], the system named is Candida albicans. Nature of the test: Antifungal activity against Candida albicans ATCC 90028 assessed as metabolic activity at 80 ug/ml after 48 hrs in presence of 1.25 ug/ml fluconazol by XTT assay relative to control. (In general: Tetrazolium dyes change colour on reduction, which living cells bring about.)
The subject of test [9] is Candida albicans. The test is described as follows: Synergistic antifungal activity against Candida albicans ATCC 90028 at 2.5 ug/ml after 48 hrs in presence of 20 ug/ml fluconazol by checkerboard assay relative to control. The class given is functional. The gist of the method: as §2
Test [10] deals with Candida albicans. The test is described as follows: Antifungal activity against Candida albicans ATCC 90028 assessed as inhibition of metabolic activity at 10 ug/ml after 48 hrs in presence of 10 ug/ml fluconazol by XTT assay relative to control. The class given is functional. The note with it: ATCC 90028, 48 h, values are per cent of control. The method in brief:
(§3)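 Checkerboard against strain ATCC 90028, inoculum per M27-A3: fluconazole 80-1.25 µg/mL on one axis, tetrazole 80-1.25 µg/mL on the other. Plates at 35°C for 48 h, then XTT metabolic reduction read at 475 nm (660 nm reference). Activity is the drop in mean absorbance against untreated growth control. FICs and their summed FIC index are taken at 50% reduction in metabolic activity.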

For test [11], the system named is Candida albicans. The test is described as follows: Synergistic antifungal activity against Candida albicans ATCC 90028 at 5 ug/ml after 48 hrs in presence of 10 ug/ml fluconazol by checkerboard assay relative to control. The format is functional. The method in brief: as §1
The subject of test [12] is Candida albicans. Nature of the test: Antifungal activity against Candida albicans ATCC 90028 assessed as inhibition of metabolic activity at 5 ug/ml after 48 hrs in presence of 1.25 ug/ml fluconazol by XTT assay relative to control. The note with it: values are per cent of control. The class given is functional. The method in brief: as §3
The test system of test [13] is Candida albicans. Nature of the test: Synergistic antifungal activity against Candida albicans ATCC 90028 at 80 ug/ml after 48 hrs in presence of 5 ug/ml fluconazol by checkerboard assay relative to control. The format is functional. The gist of the method:
as §1

The subject of test [14] is Candida albicans. The test is described as follows: Antifungal activity against Candida albicans ATCC 90028 at 0.25 ug/ml after 18 hrs relative to control. The class given is functional. The method in brief:
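Fluconazole (water stock, diluted in RPMI 1640) tested by CLSI M27-A3 broth microdilution against C. albicans ATCC 90028. Inoculum 1.8×10^3 cells/mL in RPMI 1640 buffered with MOPS, pH 7.0. Incubation at 35°C without agitation, read at 18 and 48 h. Growth by OD405 and visually; inhibition % calculated against solvent growth-control wells after subtracting sterility-control wells.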

Test [15] concerns Candida albicans. Nature of the test: Antifungal activity against Candida albicans ATCC 90028 assessed as inhibition of metabolic activity at 5 ug/ml after 48 hrs in presence of 5 ug/ml fluconazol by XTT assay relative to control. The format is functional. Particulars: ATCC 90028, 48 h, values are per cent of control. The gist of the method:
as §3

The subject of test [16] is Candida albicans. The test is described as follows: Synergistic antifungal activity against Candida albicans ATCC 90028 at 5 ug/ml after 48 hrs in presence of 20 ug/ml fluconazol by checkerboard assay relative to control. The format is functional. The gist of the method: as §1
Test [17] concerns Candida albicans. Nature of the test: Antifungal activity against Candida albicans ATCC 90028 assessed as metabolic activity at 40 ug/ml after 48 hrs in presence of 10 ug/ml fluconazol by XTT assay relative to control.
Test [18] deals with Candida albicans. Nature of the test: Antifungal activity against Candida albicans ATCC 90028 at 0.0625 ug/ml after 18 hrs relative to control. The class given is functional.
Test [19] relates to Candida albicans. Nature of the test: Synergistic antifungal activity against Candida albicans ATCC 90028 at 5 ug/ml after 48 hrs in presence of 80 ug/ml fluconazol by checkerboard assay relative to control. The format is functional. The method in brief: as §1
Test [20] relates to Candida albicans. Nature of the test: Antifungal activity against Candida albicans ATCC 90028 assessed as inhibition of metabolic activity at 1.25 ug/ml after 48 hrs in presence of 40 ug/ml fluconazol by XTT assay relative to control. The format is functional. Particulars: values are per cent of control. The gist of the method: as §3

With `Cc1ccc(-c2nnn(CCCN3CCOCC3)n2)cc1`, the “growth inhibition (GI)” value is 99.55% in the test on Candida albicans [1]; 99.26% in the test with Candida albicans [3]; 99.31% in the test with Candida albicans [5]; 99.54% in the test on Candida albicans [6]; 98.82% in the test with Candida albicans [9]; 98.8% in the test with Candida albicans [11]. Further, the results for the “growth inhibition (GI)” value in the test on Candida albicans [13], in the test with Candida albicans [16] and in the test on Candida albicans [19] were 97.8%, 99.16% and 99.47%, respectively. In addition, the values for the Metabolic activity in the test on Candida albicans [2], in the test on Candida albicans [8] and in the test with Candida albicans [17] were 76.07%, 100% and 28.26%, respectively. Further, the Activity in the test with Candida albicans [4] was found to be 98.99%; in the test with Candida albicans [14], 98.25%; in the test with Candida albicans [18] it was 99.5%. In addition, in the test on Candida albicans [7], the Metabolic activity at 20 µg/mL was 61.7%. Besides, the residual activity at 10 µg/mL in the test on Candida albicans [10] turned out to be 99%. Also, the residual activity in the test with Candida albicans [12] and with Candida albicans [20] was 100% each time. The residual activity at 5 µg/mL with Candida albicans [15] was found to be 100%.
For `ClCCCn1nnnc1-c1ccccc1Cl`, the “growth inhibition (GI)” value in the test with Candida albicans [1] is recorded as 99.53%; in the test with Candida albicans [3] it was 99.33%; with Candida albicans [5], 99.25%; in the test on Candida albicans [6], 99.49%; with Candida albicans [9] it was 99.53%; in the test with Candida albicans [11], 99.66%. The “growth inhibition (GI)” value is given as 99.27% in the test with Candida albicans [13], 99.67% in the test with Candida albicans [16] and 99.34% in the test on Candida albicans [19]. The Metabolic activity with Candida albicans [2] came out at 0%; in the test with Candida albicans [8], 2.6%; with Candida albicans [17] it was 70.86%. Moreover, the values for the Activity in the test with Candida albicans [4], with Candida albicans [14] and with Candida albicans [18] were 98.4%, 99.96% and 99.9%, respectively. In the test on Candida albicans [7], the Metabolic activity at 20 µg/mL turned out to be 67.8%. For the same compound, the residual activity at 10 µg/mL with Candida albicans [10] was determined as 75.4%. The values for the residual activity in the test on Candida albicans [12] and in the test on Candida albicans [20] were 79.99% and 81.57%, respectively. In addition, the residual activity at 5 µg/mL with Candida albicans [15] came to 100%.
With `CCOC(=O)CCn1nnc(-c2ccccc2)n1`, the “growth inhibition (GI)” value came out at 99.54% in the test on Candida albicans [1]; 99.25% with Candida albicans [3]; 99.63% in the test on Candida albicans [5]; 99.51% in the test with Candida albicans [6]; 99.52% with Candida albicans [9]; 99.57% in the test with Candida albicans [11]. For the same compound, the “growth inhibition (GI)” value with Candida albicans [13] was 99.18%; in the test with Candida albicans [16], 99.58%; in the test on Candida albicans [19], 99.61%. Moreover, the Metabolic activity is recorded as 90.68% in the test on Candida albicans [2], 41.98% in the test with Candida albicans [8] and 56.45% with Candida albicans [17]. Moreover, the Activity in the test with Candida albicans [4] was 98.97%; with Candida albicans [14], 98.4%; with Candida albicans [18], 99.57%. For the same compound, the Metabolic activity at 20 µg/mL in the test with Candida albicans [7] turned out to be 57.3%. The residual activity at 10 µg/mL in the test with Candida albicans [10] came to 76.2%. The residual activity stood at 88.02% in the test on Candida albicans [12] and 86.85% with Candida albicans [20]. Besides, the residual activity at 5 µg/mL with Candida albicans [15] turned out to be 100%.

The values are drawn from ChEMBL document CHEMBL4145471, “New 1,5 and 2,5-disubstituted tetrazoles-dependent activity towards surface barrier of Candida albicans” (Eur J Med Chem, 2018).
